In ChEMBL document CHEMBL1151210, “Antioxidative constituents from the leaves of Hypericum styphelioides” (J Nat Prod, 2004):

Key:
[1] = Antioxidant activity assessed as trolox equivalent of ABTS radical scavenging activity by spectrophotometry; assay type: functional
Procedure, shortened: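 ABTS radical monocation, preformed, scavenging read spectrophotometrically. Samples were diluted in MeOH to 0.3, 0.5, 1.0, 1.5 and 2.0 mM. 10 µL of sample or Trolox standard was added to 1.0 mL diluted ABTS, with MeOH as control. % inhibition of A734 vs control was taken 1 min after mixing, in triplicate. Value = Trolox concentration matching the inhibition of 1 mM compound.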

[2] = Antioxidant activity assessed as trolox equivalent of free radical scavenging activity by chemiluminescence assay; assay type: functional
Procedure, shortened: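 Measures inhibition of p-iodophenol-enhanced chemiluminescence from a horseradish peroxidase/perborate/luminol system. Signal reagent was made by dissolving tablets (luminol, p-iodophenol enhancer, perborate oxidant) in assay buffer. Trolox served as reference antioxidant, and activity is expressed in Trolox-equivalent mM.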

Structure (SMILES)	Activity [1] [mM]	Activity [2] [mM]
O=c1c(O)c(-c2ccc(O)c(O)c2)oc2cc(O)cc(O)c12	3.33	3.09
C=C(C)[C@H]1C[C@H](c2c(O)cc3oc4c(O)c(O)ccc4c(=O)c3c2O)C(C)(C)C1	2.75	1.78
CC(C)=CCC/C(C)=C/Cc1c(O)cc(O)c(C(=O)CC(C)C)c1O	1.1	0.96
O=C(c1ccccc1)c1cc(O)c([C@@H]2O[C@H](CO)[C@@H](O)[C@H](O)[C@H]2O)c(O)c1	1.93	1.24
C[C@@H]1O[C@@H](OC[C@H]2O[C@@H](Oc3c(-c4ccc(O)c(O)c4)oc4cc(O)cc(O)c4c3=O)[C@H](O)[C@@H](O)[C@@H]2O)[C@H](O)[C@H](O)[C@H]1O	2.78	2.54
C=C(C)[C@H]1C[C@H](c2c(O)cc3oc4c(O)cccc4c(=O)c3c2O)C(C)(C)C1	2.92	1.94
